Results on eight compounds are retold here after ChEMBL document CHEMBL1909522, “Inhibitory effect on NO production of phenolic compounds from Myristica fragrans” (Bioorg Med Chem Lett, 2011).

As usually defined, the IC50 is the concentration at which inhibition is half-maximal.

Series [1] has as its system RAW264.7. Description: Antiinflammatory activity in mouse RAW264.7 cells assessed as inhibition of LPS-induced NO production after 24 hrs by Griess reagent method. Format: functional, cell-based. To be noted: RAW264.7, 24 h. Put shortly:
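RAW264.7 cells (1 × 10^5 per well) stimulated with 1 µg/mL LPS for 24 h with or without test compounds (0.5–25 µM). Nitrite in culture supernatant measured by Griess reaction as NO marker. IC50 relative to vehicle control; average of three repeated experiments.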

In series [2] the test system is RAW264.7. In words: Cytotoxicity against mouse RAW264.7 cells assessed as cell viability at 50 uM after 24 hrs by MTT assay. The format is cell-based. To be noted: raw264.7, 24 h. Put shortly:
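Cells remaining after the Griess step, with or without LPS (1 µg/mL) and compound at 50 µM for 24 h, assessed by MTT colorimetric assay for viability.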
A general note: Tetrazolium assays rely on reduction of a dye to a coloured formazan, in cell work by metabolically active cells.

Series [3] has as its system RAW264.7. In words: Antiinflammatory activity in mouse RAW264.7 cells assessed as inhibition of LPS-stimulated iNOS expression after 18 hrs by immunoblot analysis. The format is functional, cell-based. Put shortly: (§1)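 RAW264.7 cells pretreated 30 min with compound (0, 1, 3, 10 µM), then stimulated with LPS 1 µg/mL for 18 h. Lysates in Tris-HCl pH 7.5/NP-40 buffer with protease/phosphatase inhibitors; 50 µg protein per lane on SDS-PAGE, PVDF transfer, antibody probing, ECL detection. Densitometry normalized to α-tubulin; mean ± S.D.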
(A western blot detects proteins with antibodies after separation by electrophoresis.)

The subject of series [4] is RAW264.7. In words: Antiinflammatory activity in mouse RAW264.7 cells assessed as inhibition of LPS-stimulated COX2 expression after 18 hrs by immunoblot analysis. Format: functional, cell-based. Put shortly: as §1
Series [5] relates to RAW264.7. Description: Antiinflammatory activity in mouse RAW264.7 cells assessed as inhibition of LPS-stimulated alpha-tubulin expression at 0.1 to 10 uM after 18 hrs by immunoblot analysis. Format: functional, cell-based.

Structures are written as SMILES. Active and inactive are the calls of the source. The calls are words filed in the database; no cut-off is given here. Bounds are passed on as bounds.

For `C/C=C/c1ccc(O[C@H](C)[C@@H](O)c2ccc(O)c(OC)c2)c(OC)c1`, in the series on RAW264.7 [1], the concentration for half-maximal inhibition (IC50) was found to be 25 µM. Further, the Activity result with RAW264.7 [2] is on record as “Non-toxic”.
For `COc1cc(C[C@@H](C)[C@H](C)c2cc(O)c(O)c(OC)c2)ccc1O` the same measures were 32.5 µM and “Non-toxic”.
Regarding `C=CCc1cc(OC)c(O[C@H](C)[C@@H](OC(C)=O)c2ccc(OC)c(OC)c2)c(OC)c1`, in the series on RAW264.7 [1], the IC50 is 24.5 µM.
For the compound `COc1cc(CC[C@H](O)c2ccc(O)cc2O)ccc1O`, the half-maximal inhibitory concentration (IC50) in the series on RAW264.7 [1] was greater than 50 µM. For the same compound, the Activity entry with RAW264.7 [2] is listed as “Non-toxic”.
For `C=CCc1cc(OC)c(O[C@H](C)[C@@H](O)c2ccc(OC)c(OC)c2)c(OC)c1`, the IC50 in the series with RAW264.7 [1] is greater than 50 µM. For the same compound, the Activity result in the series on RAW264.7 [2] was “Non-toxic”.
For `CC1=C(O)C(=O)C=C2C1=CC=C1[C@@]2(C)CC[C@@]2(C)[C@@H]3C[C@](C)(C(=O)O)CC[C@]3(C)CC[C@]12C` [CELASTROL], in the series on RAW264.7 [1], the IC50 turned out to be 1 µM.
Take `Oc1ccc([C@@H](O)CCc2ccc3c(c2)OCO3)c(O)c1`: in the series with RAW264.7 [1], the IC50 was greater than 50 µM. Also, the Activity entry with RAW264.7 [2] was “Non-toxic”.
As for `O=C(CCCCCCCCc1ccc(O)c(O)c1)c1c(O)cccc1O` [MALABARICONE C], the inhibition result in the series with RAW264.7 [3] and in the series on RAW264.7 [4] was “Dose-dependent effect” in each case. The IC50 in the series on RAW264.7 [1] turned out to be 2.3 µM. Further, the Activity entry in the series with RAW264.7 [2] is “Non-toxic”. In addition, the inhibition result in the series on RAW264.7 [5] was “inactive”.
